Reference: ChEMBL document CHEMBL4229344 (Eur J Med Chem, 2018)

Columns and labels:
[1] = biological target: Activin receptor type-2A (Homo sapiens) (UniProt P27037); assay: Binding affinity to wild-type human ACVR2A (V171 to T499 residues) expressed in bacterial expression system assessed as residual binding level at 1 uM by Kinomescan method relative to control
In short: (§1)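 Single-concentration (1 μM) competition-binding screen run by KINOMEscan against a panel of 468 purified kinases and mutants. The read-out is the relative binding activity of the test compound to each kinase.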

[2] = biological target: Atypical kinase COQ8A, mitochondrial (Homo sapiens) (UniProt Q8NI60); assay: Binding affinity to wild-type human full length ADCK3 (M280 to Q647 residues) expressed in bacterial expression system assessed as residual binding level at 1 uM by Kinomescan method relative to control; in short: as §1
[3] = biological target: Calcium/calmodulin-dependent protein kinase type IV (Homo sapiens) (UniProt Q16566); assay: Binding affinity to wild-type human partial length CAMK4 (A22 to A322 residues) expressed in bacterial expression system assessed as residual binding level at 1 uM by Kinomescan method relative to control
[4] = biological target: CDK4/Cyclin D3 (Homo sapiens) (UniProt P11802+P30281); assay: Binding affinity to wild-type human full length CDK4/cyclinD3 (M1 to E303 residues) expressed in mammalian expression system assessed as residual binding level at 1 uM by Kinomescan method relative to control; in short: as §1
[5] = biological target: Casein kinase I isoform gamma-1 (Homo sapiens) (UniProt Q9HCP0); assay: Binding affinity to wild-type human partial length CSNK1G1 (T15 to S353 residues) expressed in bacterial expression system assessed as residual binding level at 1 uM by Kinomescan method relative to control
[6] = biological target: Discoidin domain-containing receptor 2 (Homo sapiens) (UniProt Q16832); assay: Binding affinity to wild-type human partial length DDR2 (V555 to E855 residues) expressed in mammalian expression system assessed as residual binding level at 1 uM by Kinomescan method relative to control
In short: (§2)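 Kinome-wide competition binding screen against a panel of 468 purified kinases/mutants, with the test compound at a single concentration of 1 μM. Read-out is the relative binding activity of each kinase in the presence of compound.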

[7] = biological target: Mitogen-activated protein kinase 6 (Homo sapiens) (UniProt Q16659); assay: Binding affinity to wild-type human partial length ERK3 (M1 to P413 residues) expressed in bacterial expression system assessed as residual binding level at 1 uM by Kinomescan method relative to control; in short: as §2
[8] = biological target: Mitogen-activated protein kinase 7 (Homo sapiens) (UniProt Q13164); assay: Binding affinity to wild-type human partial length ERK5 (M1 to A409 residues) expressed in bacterial expression system assessed as residual binding level at 1 uM by Kinomescan method relative to control; in short: as §2
[9] = biological target: Receptor-type tyrosine-protein kinase FLT3 (Homo sapiens) (UniProt P36888); assay: Binding affinity to wild-type human partial length FLT3 (V592 to Y969 residues) expressed in bacterial expression system assessed as residual binding level at 1 uM by Kinomescan method relative to control
[10] = test system: Receptor-type tyrosine-protein kinase FLT3 (Homo sapiens), P36888 [D835V]; assay: Binding affinity to human partial length FLT3 D835V mutant (V592 to Y969 residues) expressed in bacterial expression system assessed as residual binding level at 1 uM by Kinomescan method relative to control
In short: (§3)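 Kinome-wide single-concentration binding screen (KINOMEscan) at 1 μM against a panel of 468 purified kinases and mutants. Read-out is relative binding of each kinase compared with control. Selectivity across the panel was summarised as an S(10) score.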

[11] = test system: Receptor-type tyrosine-protein kinase FLT3 (Homo sapiens), P36888 [K663Q]; assay: Binding affinity to human partial length FLT3 K663Q mutant (V592 to Y969 residues) expressed in bacterial expression system assessed as residual binding level at 1 uM by Kinomescan method relative to control; in short: as §3
[12] = biological target: Homeodomain-interacting protein kinase 3 (Homo sapiens) (UniProt Q9H422); assay: Binding affinity to wild-type human partial length HIPK3 (M153 to N562 residues) expressed in mammalian expression system assessed as residual binding level at 1 uM by Kinomescan method relative to control
[13] = biological target: Mitogen-activated protein kinase 8 (Homo sapiens) (UniProt P45983); assay: Binding affinity to wild-type human full length JNK1 (M1 to Q384 residues) expressed in mammalian expression system assessed as residual binding level at 1 uM by Kinomescan method relative to control
In short: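 KINOMEscan competition binding against 468 purified kinases/mutants, test compound at 1 µM; residual binding relative to control.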

[14] = biological target: LIM domain kinase 1 (Homo sapiens) (UniProt P53667); assay: Binding affinity to wild-type human full length LIMK1 (M1 to D647 residues) expressed in bacterial expression system assessed as residual binding level at 1 uM by Kinomescan method relative to control; in short: as §1
[15] = biological target: Dual specificity mitogen-activated protein kinase kinase 5 (Homo sapiens) (UniProt Q13163); assay: Binding affinity to wild-type human partial length MEK5 (L98 to P448 residues) expressed in mammalian expression system assessed as residual binding level at 1 uM by Kinomescan method relative to control
[16] = biological target: Serine/threonine-protein kinase pim-2 (Homo sapiens) (UniProt Q9P1W9); assay: Binding affinity to wild-type human partial length PIM2 (M1 to E291 residues) expressed in bacterial expression system assessed as residual binding level at 1 uM by Kinomescan method relative to control
[17] = biological target: Protein kinase C theta type (Homo sapiens) (UniProt Q04759); assay: Binding affinity to wild-type human partial length PRKCQ (L350 to S706 residues) expressed in bacterial expression system assessed as residual binding level at 1 uM by Kinomescan method relative to control
In short: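 KINOMEscan competition binding against a panel of 468 purified kinases/mutants, compound tested at 1 μM; readout is relative binding activity versus control.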

[18] = biological target: RAF proto-oncogene serine/threonine-protein kinase (Homo sapiens) (UniProt P04049); assay: Binding affinity to wild-type human partial length RAF1 (I330 to T640 residues) expressed in bacterial expression system assessed as residual binding level at 1 uM by Kinomescan method relative to control
[19] = biological target: Ribosomal protein S6 kinase alpha-5 (Homo sapiens) (UniProt O75582); assay: Binding affinity to wild-type human partial length N-terminal RPS6KA5 kinase domain 1 expressed in bacterial expression system assessed as residual binding level at 1 uM by Kinomescan method relative to control
[20] = biological target: Wee1-like protein kinase 2 (Homo sapiens) (UniProt P0C1S8); assay: Binding affinity to wild-type human partial length WEE2 (M204 to K492 residues) expressed in bacterial expression system assessed as residual binding level at 1 uM by Kinomescan method relative to control
[21] = biological target: Serine/threonine-protein kinase 32C (Homo sapiens) (UniProt Q86UX6); assay: Binding affinity to wild-type human partial length YANK3 (M68 to G486 residues) expressed in bacterial expression system assessed as residual binding level at 1 uM by Kinomescan method relative to control
[22] = biological target: Platelet-derived growth factor receptor alpha (Homo sapiens, UniProt P16234); assay: Inhibition of PDGFRalpha (unknown origin) using poly(4:1 Glu,Tyr) peptide as substrate preincubated for 1 hr followed by addition of ATP and measured after 30 mins by ADP-Glo bioluminescence assay

Sequence of Serine/threonine-protein kinase pim-2 (Homo sapiens) (Q9P1W9 whole entry, looked up, the tested form may be a part): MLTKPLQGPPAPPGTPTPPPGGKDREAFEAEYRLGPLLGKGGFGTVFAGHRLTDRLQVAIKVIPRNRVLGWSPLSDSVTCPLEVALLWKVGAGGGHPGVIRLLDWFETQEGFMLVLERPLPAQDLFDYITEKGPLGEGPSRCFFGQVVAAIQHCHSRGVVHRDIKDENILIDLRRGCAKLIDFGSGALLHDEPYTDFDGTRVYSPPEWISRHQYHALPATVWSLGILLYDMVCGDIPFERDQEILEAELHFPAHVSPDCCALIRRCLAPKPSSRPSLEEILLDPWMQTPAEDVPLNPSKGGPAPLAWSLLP
Sequence of Wee1-like protein kinase 2 (Homo sapiens) (P0C1S8 whole entry, looked up, the tested form may be a part): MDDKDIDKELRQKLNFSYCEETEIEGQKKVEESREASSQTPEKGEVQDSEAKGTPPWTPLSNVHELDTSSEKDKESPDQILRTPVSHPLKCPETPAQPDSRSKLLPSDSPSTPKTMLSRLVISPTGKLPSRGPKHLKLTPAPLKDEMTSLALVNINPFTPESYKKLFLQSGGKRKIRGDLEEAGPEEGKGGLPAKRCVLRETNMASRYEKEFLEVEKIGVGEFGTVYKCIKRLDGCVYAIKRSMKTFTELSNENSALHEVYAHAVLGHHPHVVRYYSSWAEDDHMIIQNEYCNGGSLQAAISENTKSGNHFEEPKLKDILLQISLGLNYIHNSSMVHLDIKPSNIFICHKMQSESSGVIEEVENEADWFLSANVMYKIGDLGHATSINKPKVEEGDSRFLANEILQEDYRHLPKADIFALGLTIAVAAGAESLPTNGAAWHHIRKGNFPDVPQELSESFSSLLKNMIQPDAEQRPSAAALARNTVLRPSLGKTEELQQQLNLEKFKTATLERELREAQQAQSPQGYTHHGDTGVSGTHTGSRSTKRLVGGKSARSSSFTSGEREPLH
Sequence of Homeodomain-interacting protein kinase 3 (Homo sapiens) (Q9H422 whole entry, looked up, the tested form may be a part): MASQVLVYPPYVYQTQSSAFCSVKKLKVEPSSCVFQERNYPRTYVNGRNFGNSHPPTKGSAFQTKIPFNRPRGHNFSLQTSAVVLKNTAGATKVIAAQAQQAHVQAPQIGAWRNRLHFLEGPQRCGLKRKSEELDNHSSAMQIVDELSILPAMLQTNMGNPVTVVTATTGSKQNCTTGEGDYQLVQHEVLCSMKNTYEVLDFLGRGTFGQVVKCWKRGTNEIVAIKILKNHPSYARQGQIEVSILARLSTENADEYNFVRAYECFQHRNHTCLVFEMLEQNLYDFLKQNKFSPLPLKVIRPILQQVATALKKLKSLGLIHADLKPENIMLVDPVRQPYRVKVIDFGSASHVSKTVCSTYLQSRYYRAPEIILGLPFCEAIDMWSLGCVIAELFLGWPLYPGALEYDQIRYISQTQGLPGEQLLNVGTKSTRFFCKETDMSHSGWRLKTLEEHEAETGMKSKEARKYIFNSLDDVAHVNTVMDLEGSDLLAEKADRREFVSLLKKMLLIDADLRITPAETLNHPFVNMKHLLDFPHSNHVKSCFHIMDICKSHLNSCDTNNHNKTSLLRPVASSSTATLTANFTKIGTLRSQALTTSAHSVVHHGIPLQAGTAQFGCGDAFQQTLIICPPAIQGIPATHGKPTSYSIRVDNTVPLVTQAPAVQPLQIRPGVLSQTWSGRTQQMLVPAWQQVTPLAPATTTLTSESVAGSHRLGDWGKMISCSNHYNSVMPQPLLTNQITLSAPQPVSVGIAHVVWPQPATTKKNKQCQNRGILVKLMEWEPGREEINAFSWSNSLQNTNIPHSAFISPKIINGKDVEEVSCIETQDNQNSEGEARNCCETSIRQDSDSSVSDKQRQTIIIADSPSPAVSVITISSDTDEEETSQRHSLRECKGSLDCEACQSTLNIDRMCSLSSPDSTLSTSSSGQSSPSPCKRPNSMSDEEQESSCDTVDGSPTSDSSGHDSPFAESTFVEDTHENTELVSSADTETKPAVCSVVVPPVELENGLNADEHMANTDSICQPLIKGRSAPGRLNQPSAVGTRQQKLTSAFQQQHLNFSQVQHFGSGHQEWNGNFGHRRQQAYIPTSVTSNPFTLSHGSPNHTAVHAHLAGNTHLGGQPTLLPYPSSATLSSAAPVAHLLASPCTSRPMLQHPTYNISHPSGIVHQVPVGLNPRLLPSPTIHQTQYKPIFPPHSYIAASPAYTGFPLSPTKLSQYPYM
Sequence of Ribosomal protein S6 kinase alpha-5 (Homo sapiens) (O75582 whole entry, looked up, the tested form may be a part): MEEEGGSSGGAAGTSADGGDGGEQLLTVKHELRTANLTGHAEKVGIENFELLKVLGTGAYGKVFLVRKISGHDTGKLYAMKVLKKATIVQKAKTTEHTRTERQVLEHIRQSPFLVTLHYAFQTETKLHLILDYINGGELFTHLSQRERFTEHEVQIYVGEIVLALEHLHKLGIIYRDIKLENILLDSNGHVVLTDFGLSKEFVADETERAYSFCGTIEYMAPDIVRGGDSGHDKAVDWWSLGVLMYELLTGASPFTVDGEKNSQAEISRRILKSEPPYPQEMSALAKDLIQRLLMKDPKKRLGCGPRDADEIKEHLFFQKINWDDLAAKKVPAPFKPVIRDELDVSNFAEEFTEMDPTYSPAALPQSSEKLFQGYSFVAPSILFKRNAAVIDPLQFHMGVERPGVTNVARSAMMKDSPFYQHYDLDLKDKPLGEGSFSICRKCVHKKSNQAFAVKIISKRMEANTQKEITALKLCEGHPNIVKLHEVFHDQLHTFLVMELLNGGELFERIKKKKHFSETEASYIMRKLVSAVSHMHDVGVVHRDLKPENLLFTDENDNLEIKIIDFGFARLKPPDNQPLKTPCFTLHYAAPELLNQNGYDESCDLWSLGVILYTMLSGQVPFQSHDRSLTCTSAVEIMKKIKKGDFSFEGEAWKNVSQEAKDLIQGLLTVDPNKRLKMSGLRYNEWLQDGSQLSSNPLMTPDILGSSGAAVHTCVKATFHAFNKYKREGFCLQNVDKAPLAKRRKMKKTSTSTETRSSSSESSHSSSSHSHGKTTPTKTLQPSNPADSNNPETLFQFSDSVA
Sequence of Dual specificity mitogen-activated protein kinase kinase 5 (Homo sapiens) (Q13163 whole entry, the tested form may be a part): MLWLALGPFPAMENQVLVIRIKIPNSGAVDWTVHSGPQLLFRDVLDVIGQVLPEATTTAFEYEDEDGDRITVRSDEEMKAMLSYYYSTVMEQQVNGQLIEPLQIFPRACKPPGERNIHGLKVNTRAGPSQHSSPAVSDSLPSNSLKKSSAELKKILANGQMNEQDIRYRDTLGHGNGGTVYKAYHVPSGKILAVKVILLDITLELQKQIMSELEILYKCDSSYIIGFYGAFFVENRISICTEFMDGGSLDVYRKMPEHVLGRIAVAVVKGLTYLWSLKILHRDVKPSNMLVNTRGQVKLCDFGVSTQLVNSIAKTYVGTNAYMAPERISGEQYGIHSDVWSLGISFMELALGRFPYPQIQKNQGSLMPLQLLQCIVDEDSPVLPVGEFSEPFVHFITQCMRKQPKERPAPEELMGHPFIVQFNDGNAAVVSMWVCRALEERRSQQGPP
Sequence of Protein kinase C theta type (Homo sapiens) (Q04759 whole entry, looked up, the tested form may be a part): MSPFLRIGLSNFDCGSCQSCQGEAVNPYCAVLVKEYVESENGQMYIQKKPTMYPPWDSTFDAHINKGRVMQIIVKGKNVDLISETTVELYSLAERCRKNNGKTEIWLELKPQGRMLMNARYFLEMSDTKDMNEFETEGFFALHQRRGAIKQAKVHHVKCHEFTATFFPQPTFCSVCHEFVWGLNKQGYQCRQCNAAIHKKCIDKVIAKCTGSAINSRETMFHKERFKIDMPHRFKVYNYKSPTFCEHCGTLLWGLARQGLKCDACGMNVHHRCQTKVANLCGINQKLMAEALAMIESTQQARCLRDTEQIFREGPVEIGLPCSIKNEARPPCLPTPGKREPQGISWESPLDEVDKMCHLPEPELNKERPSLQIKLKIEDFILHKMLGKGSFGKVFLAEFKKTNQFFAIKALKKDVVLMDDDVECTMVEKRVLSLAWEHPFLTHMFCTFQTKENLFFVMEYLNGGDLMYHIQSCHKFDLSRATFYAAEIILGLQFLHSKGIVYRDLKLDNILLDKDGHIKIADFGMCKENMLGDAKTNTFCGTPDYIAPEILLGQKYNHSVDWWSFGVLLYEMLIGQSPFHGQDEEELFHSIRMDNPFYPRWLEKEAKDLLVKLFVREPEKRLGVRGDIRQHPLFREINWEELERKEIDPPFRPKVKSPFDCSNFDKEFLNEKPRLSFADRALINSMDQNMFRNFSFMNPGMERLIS
Sequence of Mitogen-activated protein kinase 6 (Homo sapiens) (Q16659 whole entry, the tested form may be a part): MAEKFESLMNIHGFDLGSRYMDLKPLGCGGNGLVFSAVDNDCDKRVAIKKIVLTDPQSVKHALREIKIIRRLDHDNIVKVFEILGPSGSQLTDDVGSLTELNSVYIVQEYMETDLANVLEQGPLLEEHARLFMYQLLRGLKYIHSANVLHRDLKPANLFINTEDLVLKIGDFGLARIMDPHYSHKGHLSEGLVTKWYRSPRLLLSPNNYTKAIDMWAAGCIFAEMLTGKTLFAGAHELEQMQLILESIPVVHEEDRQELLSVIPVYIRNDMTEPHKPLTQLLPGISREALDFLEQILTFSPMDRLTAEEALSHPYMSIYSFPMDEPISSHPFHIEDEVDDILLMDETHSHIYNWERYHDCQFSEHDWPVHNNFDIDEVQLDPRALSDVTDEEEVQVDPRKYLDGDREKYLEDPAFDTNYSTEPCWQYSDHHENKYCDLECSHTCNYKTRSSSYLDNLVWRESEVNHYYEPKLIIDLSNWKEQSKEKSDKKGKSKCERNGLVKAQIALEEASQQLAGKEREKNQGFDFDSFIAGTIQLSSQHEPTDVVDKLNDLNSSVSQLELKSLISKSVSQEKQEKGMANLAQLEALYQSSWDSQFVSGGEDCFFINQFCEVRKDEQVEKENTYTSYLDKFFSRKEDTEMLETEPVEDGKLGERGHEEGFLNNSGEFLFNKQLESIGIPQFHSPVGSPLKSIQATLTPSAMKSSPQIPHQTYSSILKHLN

Cc1ccc(NC(=O)c2ccc(CN(CCN(C)C)C(=O)c3cccnc3)cc2)cc1Nc1nccc(-c2cccnc2)n1
Activity [1]: 96% | Activity [2]: 100% | Activity [3]: 98% | Activity [4]: 100% | Activity [5]: 90% | Activity [6]: 33% | Activity [7]: 94% | Activity [8]: 84% | Activity [9]: 89% | Activity [10]: 100% | Activity [11]: 93% | Activity [12]: 93% | Activity [13]: 36% | Activity [14]: 100% | Activity [15]: 100% | Activity [16]: 93% | Activity [17]: 83% | Activity [18]: 100% | Activity [19]: 86% | Activity [20]: 96% | Activity [21]: 96% | IC50 [22]: 132 nM
